Laboratory results as given in ChEMBL document CHEMBL2069243, “Synthesis and SAR of pyridothiazole substituted pyrimidine derived HCV replication inhibitors” (Bioorg Med Chem Lett, 2012).

Experiments:
Hepatitis C virus [1] = assay: Antiviral activity against Hepatitis C virus 1b con1 infected in human hepatoma cells assessed as decrease in replicon RNA level after 3 days by RT-PCR analysis; type: functional, organism-based, Hepacivirus hominis; details: genotype 1b Con1, 72 h
Summary of the method: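 Con1 genotype 1b replicon cells were seeded at 5000 cells/well one day before treatment. Compound in DMSO was added (final 0.5% DMSO, 10% FBS) as 10 serial twofold dilutions in triplicate. Cells were harvested 3 days after dosing. Replicon RNA was quantified by real-time RT-PCR (Taqman), normalized to GAPDH RNA, and EC50 was calculated.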

[2] = Cytotoxicity against human hepatoma cells after 3 days by MTS assay; type: cell-based
Summary of the method: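 MTS cell proliferation assay on replicon cells handled as in the replicon activity assay (seeded one day before, 0.5% DMSO, 10% FBS, serial dilutions), read 3 days after dosing. CC50 is the concentration giving 50% inhibition relative to vehicle-treated cells.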

[3] = Cytotoxicity against human hepatoma cells assessed as decrease in GADPH RNA level after 3 days by Rt-PCR analysis; type: cell-based
[4] = Drug uptake in rat liver at 10 mg/kg, po at 6 hrs; type: ADME, organism-based; design: dose 10 mg/kg, route oral; details: read-out: Drug uptake
Summary of the method: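 Rats were dosed orally at 10 mpk in 0.4% methylcellulose, n=2. Animals were sacrificed at 6 h, and liver was harvested and processed to measure compound concentration (liver C6 h).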

[5] = AUC (0 to 24 hrs) in rat at 10 mg/kg, po; type: ADME, organism-based; design: time < 24 hr, dose 10 mg/kg, route oral; details: plasma
[6] = Cytotoxicity against human hepatoma cells assessed as inhibition of [14C]thymidine incorporation after 3 days by TopCount analysis; type: cell-based
Summary of the method: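 Replicon cells were seeded in scintillating microplates one day before treatment. Compound dilutions in triplicate were added with [methyl-14C]-thymidine (final 0.5 uCi/mL) and incubated 3 days. Incorporated label was counted by scintillation proximity. DNA CC50 is the concentration giving 50% inhibition of thymidine incorporation versus vehicle-treated cells.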

Hepatitis C virus [7] = assay: Antiviral activity against Hepatitis C virus 1a by replicon-based assay; type: functional, organism-based, Hepacivirus hominis; details: subtype 1a
Hepatitis C virus [8] = assay: Antiviral activity against Hepatitis C virus 2a by replicon-based assay; type: functional, organism-based, Hepacivirus hominis; details: genotype 2a
[9] = Oral bioavailability in rat at 10 mg/kg; type: ADME, organism-based; details: in vivo
[10] = Half life in rat at 10 mg/kg, po; type: ADME, organism-based; design: dose 10 mg/kg, route oral; details: in vivo
[11] = Clearance in rat at 10 mg/kg, po; type: ADME, organism-based; design: dose 10 mg/kg, route oral; details: in vivo
[12] = AUC in monkey at 3 mg/kg, po; type: ADME, organism-based, Macaca mulatta; design: dose 3 mg/kg, route oral; details: rhesus monkey, plasma
Summary of the method: (§1)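 Oral dosing of the HCl salt at 3 mpk; plasma AUC reported in µM.h.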

[13] = Oral bioavailability in monkey at 3 mg/kg; type: ADME, organism-based, Macaca mulatta; details: rhesus monkey, in vivo
[14] = Half life in monkey at 3 mg/kg, po; type: ADME, organism-based, Macaca mulatta; design: dose 3 mg/kg, route oral; details: rhesus monkey, in vivo
[15] = Clearance in monkey at 3 mg/kg, po; type: ADME, organism-based, Macaca mulatta; design: dose 3 mg/kg, route oral; details: rhesus monkey, in vivo
[16] = AUC in dog at 3 mg/kg, po; type: ADME, organism-based, Canis lupus familiaris; design: dose 3 mg/kg, route oral; details: plasma; summary of the method: as §1
[17] = Oral bioavailability in dog at 3 mg/kg; type: ADME, organism-based, Canis lupus familiaris; details: in vivo
[18] = Half life in dog at 3 mg/kg, po; type: ADME, organism-based, Canis lupus familiaris; design: dose 3 mg/kg, route oral; details: in vivo
[19] = Clearance in dog at 3 mg/kg, po; type: ADME, organism-based, Canis lupus familiaris; design: dose 3 mg/kg, route oral; details: in vivo
Cytochrome P450 3A4 = Cytochrome P450 3A4 (Homo sapiens, UniProt P08684); assay: Inhibition of CYP3A4; type: ADME
Sequence of Cytochrome P450 3A4 (P08684 whole entry): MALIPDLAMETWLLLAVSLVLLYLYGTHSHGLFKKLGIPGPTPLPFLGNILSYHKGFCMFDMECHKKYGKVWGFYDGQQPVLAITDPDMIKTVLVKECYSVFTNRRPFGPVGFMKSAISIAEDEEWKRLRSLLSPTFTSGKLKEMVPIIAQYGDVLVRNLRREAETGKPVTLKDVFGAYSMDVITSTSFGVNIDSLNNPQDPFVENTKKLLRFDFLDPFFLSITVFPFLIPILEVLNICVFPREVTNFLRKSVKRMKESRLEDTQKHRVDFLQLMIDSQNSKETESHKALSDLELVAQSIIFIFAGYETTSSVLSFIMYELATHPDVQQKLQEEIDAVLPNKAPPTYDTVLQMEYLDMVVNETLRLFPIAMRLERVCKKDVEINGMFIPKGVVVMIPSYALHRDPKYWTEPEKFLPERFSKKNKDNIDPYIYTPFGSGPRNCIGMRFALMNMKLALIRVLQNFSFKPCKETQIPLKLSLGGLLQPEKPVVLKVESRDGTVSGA

Cytochrome P450 2D6 = Cytochrome P450 2D6 (Homo sapiens, UniProt P10635); assay: Inhibition of CYP2D6; type: ADME
Sequence of Cytochrome P450 2D6 (P10635 whole entry): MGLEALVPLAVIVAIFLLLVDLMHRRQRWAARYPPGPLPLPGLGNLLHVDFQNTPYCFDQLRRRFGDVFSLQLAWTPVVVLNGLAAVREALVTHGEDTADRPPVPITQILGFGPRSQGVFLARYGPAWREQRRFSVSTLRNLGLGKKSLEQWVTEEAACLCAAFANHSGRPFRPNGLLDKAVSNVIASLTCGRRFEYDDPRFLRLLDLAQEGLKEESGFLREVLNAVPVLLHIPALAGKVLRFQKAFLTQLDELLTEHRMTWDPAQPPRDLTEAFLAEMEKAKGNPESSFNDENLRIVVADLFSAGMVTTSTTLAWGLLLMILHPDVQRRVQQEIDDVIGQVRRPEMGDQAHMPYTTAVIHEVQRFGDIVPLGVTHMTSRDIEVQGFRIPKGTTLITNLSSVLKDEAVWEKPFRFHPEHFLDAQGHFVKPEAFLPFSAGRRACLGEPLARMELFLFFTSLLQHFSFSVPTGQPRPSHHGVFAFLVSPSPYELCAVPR

Cytochrome P450 2C9 = Cytochrome P450 2C9 (Homo sapiens, UniProt P11712); assay: Inhibition of CYP2C9; type: ADME
Sequence of Cytochrome P450 2C9 (P11712 whole entry): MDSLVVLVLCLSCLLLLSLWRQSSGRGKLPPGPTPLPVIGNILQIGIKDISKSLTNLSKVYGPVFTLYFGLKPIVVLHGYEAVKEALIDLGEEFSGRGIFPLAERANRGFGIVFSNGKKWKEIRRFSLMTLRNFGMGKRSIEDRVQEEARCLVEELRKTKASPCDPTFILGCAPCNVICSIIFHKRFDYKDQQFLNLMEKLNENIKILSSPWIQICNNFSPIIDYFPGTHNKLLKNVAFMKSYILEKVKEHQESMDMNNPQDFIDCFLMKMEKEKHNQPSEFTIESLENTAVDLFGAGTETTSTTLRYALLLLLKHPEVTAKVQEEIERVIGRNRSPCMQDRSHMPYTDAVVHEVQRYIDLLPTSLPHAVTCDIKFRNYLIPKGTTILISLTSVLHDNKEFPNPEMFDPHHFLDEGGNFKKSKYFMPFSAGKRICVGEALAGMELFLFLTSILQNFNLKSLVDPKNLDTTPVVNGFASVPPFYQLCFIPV

Row | Structure (SMILES) | EC50 (Hepatitis C virus [1]) [µM] | CC50 at 72 h [2] [µM] | CC50 at 72 h [3] [µM] | concentration at 6 h [4] [ng/g] | AUC(0-t) at 24 h [5] [µM·h] | CC50 at 72 h [6] [µM] | EC50 (Hepatitis C virus [7]) [µM] | EC50 (Hepatitis C virus [8]) [µM] | bioavailability [9] [%] | half-life [10] [h] | CL/F [11] [mL/min/kg] | AUC [12] [µM·h] | bioavailability [13] [%] | half-life [14] [h] | CL/F [15] [mL/min/kg] | AUC [16] [µM·h] | bioavailability [17] [%] | half-life [18] [h] | CL/F [19] [mL/min/kg] | INH (Cytochrome P450 3A4) [µM] | also measured
1 | Cc1nc(N[C@H](C)c2ccc(OC(F)(F)F)cc2)nc(N[C@@H]2C[C@H](CO)[C@@H](O)[C@H]2O)c1-c1nc2c(C3CC3)nccc2s1.Cl | 0.06 | > 25 | 25 | 11000 | 5.2 | > 25 | 0.4 | 0.18 | 18 | 5 | 11 | 1.3 | 12 | 4.4 | 7.2 | 5.1 | 32 | 5.2 | 4.2 | > 20 | INH (Cytochrome P450 2D6): > 20 µM; INH (Cytochrome P450 2C9): > 20 µM
2 | Cc1nc(N[C@H](C)c2ccc(OC(F)(F)F)cc2)nc(N[C@@H]2C[C@H](CO)[C@@H](O)[C@H]2O)c1-c1nc2c(C)nccc2s1.Cl | 0.016 | > 25 | 25 | 2820 | 1.1 | > 25 | 0.07 | 0.08 | 15 | 2.5 | 40 | 0.3 | 7 | 3.3 | 20 | 2.9 | 31 | 4.2 | 9.8 | > 20 | INH (Cytochrome P450 2D6): > 20 µM; INH (Cytochrome P450 2C9): > 20 µM
